ChEMBL document CHEMBL1126727, “Synthesis and anticonvulsant activity of enaminones. 2. Further structure-activity correlations” (J Med Chem, 1993)

How the values were obtained:
[1] = tested on: Rattus norvegicus; assay: Intraperitoneal (ip) toxicity tested in rats is the number of animals displaying neurotoxicity / number of animals tested (8) after 4 h at 100 mg / kg; type: organism-based; set-up: dose 100 mg / kg; conditions: in vivo
In short: (§1)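 Special ip screen run by the ADD Program in male Sprague-Dawley rats. Test drug was given ip at 100 mg/kg as a solution or suspension in 0.5% methylcellulose. Neurotoxicity was scored at 0.25, 0.5, 1, 2, 4, 6, 8 and 24 h after dosing. Each result is reported as number of rats showing neurotoxicity over number tested.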

[2] = tested on: Rattus norvegicus; assay: Intraperitoneal (ip) toxicity tested in rats is the number of animals displaying neurotoxicity / number of animals tested (8) after 2 h at 100 mg / kg; type: organism-based; set-up: dose 100 mg / kg; conditions: in vivo; in short: as §1
[3] = tested on: Mus musculus; assay: Toxicity observed in mice at >750 mg/kg ip; No Toxicity; conditions: in vivo
[4] = tested on: Rattus norvegicus; assay: Intraperitoneal (ip) toxicity tested in rats is the number of animals displaying neurotoxicity / number of animals tested (8) after 0.25 hr at 100 mg / kg; type: organism-based; set-up: dose 100 mg / kg; conditions: in vivo; in short: as §1
[5] = tested on: Rattus norvegicus; assay: Intraperitoneal (ip) toxicity tested in rats is the number of animals displaying neurotoxicity / number of animals tested (8) after 24 hr at 100 mg / kg; type: organism-based; set-up: dose 100 mg / kg; conditions: in vivo; in short: as §1
[6] = tested on: Rattus norvegicus; assay: Intraperitoneal (ip) toxicity tested in rats is the number of animals displaying neurotoxicity / number of animals tested (8) after 6 hr at 100 mg / kg; type: organism-based; set-up: dose 100 mg / kg; conditions: in vivo; in short: as §1
[7] = tested on: Mus musculus; assay: Effective dose administered intraperitoneally in mice at 15 minutes in maximal-electroshock (MES) test; conditions: ip, 0.25 h
[8] = tested on: Rattus norvegicus; assay: Intraperitoneal (ip) toxicity tested in rats is the number of animals displaying neurotoxicity / number of animals tested (8) after 1 hr at 100 mg / kg; type: organism-based; set-up: dose 100 mg / kg; conditions: in vivo; in short: as §1
[9] = tested on: Rattus norvegicus; assay: Intraperitoneal (ip) toxicity tested in rats is the number of animals displaying neurotoxicity / number of animals tested (8) after 0.50 h at 100 mg / kg; type: organism-based; set-up: dose 100 mg / kg; conditions: in vivo, 0.5 h; in short: as §1
[10] = Protective index expressed as TD50 / ED50; type: functional
[11] = Protective index expressed as TD50 / ED50; No toxicity; type: functional
[12] = tested on: Rattus norvegicus; assay: Toxicity observed in rats at >500 mg/kg po; conditions: in vivo
[13] = species: Rattus norvegicus; assay: Number of animals protected from electroshock seizure / number of animals tested (8) after 0.25 hour at 4.5 mg / kg in maximal electroshock seizures (MES); type: functional
In short: (§2)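 For the intraperitoneal rat screen, compound was given as a solution or a suspension in 0.5% methylcellulose. Protection against maximal electroshock seizures was tested at 0.25 h or 0.50 h after dosing, in 8 animals per dose. Results are expressed as animals protected over animals tested, and ED50 in mg/kg ip, with a range, was derived from these counts.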

[14] = species: Rattus norvegicus; assay: Number of animals exhibiting neurotoxicity / number of animals tested (8) after 2.0 hr at 110 mg / kg; type: functional
In short: (§3)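 Rats were dosed intraperitoneally, with compound given as a solution or a suspension in 0.5% methylcellulose. Neurotoxicity was scored 2.0 h after dosing in 8 animals per dose level (110–440 mg/kg). TD50 in mg/kg ip was derived from the dose–response, with a range given in parentheses.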

[15] = species: Rattus norvegicus; assay: Number of animals exhibiting neurotoxicity / number of animals tested (8) after 2.0 hr at 440 mg / kg; type: functional; in short: as §3
[16] = species: Rattus norvegicus; assay: Number of animals protected from electroshock seizure / number of animals tested (8) after 0.25 hour at 3.6 mg / kg in maximal electroshock seizures (MES); type: functional; in short: as §2
[17] = species: Rattus norvegicus; assay: Number of animals exhibiting neurotoxicity / number of animals tested (8) after 2.0 hr at 220 mg / kg; type: functional; in short: as §3
[18] = species: Rattus norvegicus; assay: Number of animals protected from electroshock seizure / number of animals tested (8) after 0.25 hour at 1.2 mg / kg in maximal electroshock seizures (MES); type: functional; in short: as §2
[19] = species: Rattus norvegicus; assay: Number of animals protected from electroshock seizure / number of animals tested (8) after 0.25 hour at 7.0 mg / kg in maximal electroshock seizures (MES); type: functional; in short: as §2
[20] = species: Rattus norvegicus; assay: Number of animals exhibiting neurotoxicity / number of animals tested (8) after 2.0 hr at 180 mg / kg; type: functional; in short: as §3
[21] = species: Rattus norvegicus; assay: (§4) Protective index (TD50 / MES ED50); type: functional
[22] = Toxic dose was determined after intraperitoneal administration; type: toxicity, organism-based; conditions: rat, in vivo, ip; in short: as §3
[23] = tested on: Rattus norvegicus; assay: Anticonvulsant activity reported as cortex latency in amygdala kindled rats at 500 mg/kg (after discharge); type: functional
[24] = tested on: Rattus norvegicus; assay: Anticonvulsant activity reported as duration in amygdala kindled rats at 500 mg/kg (Forelimb clonus); type: functional
[25] = tested on: Rattus norvegicus; assay: Anticonvulsant activity reported as latency in amygdala kindled rats at 500 mg/kg (Forelimb clonus); type: functional
[26] = tested on: Rattus norvegicus; assay: Anticonvulsant activity tested at seizure stage in amygdala kindled rats at 500 mg/kg; type: functional
[27] = tested on: Rattus norvegicus; assay: Anticonvulsant activity reported as amygdala duration in amygdala kindled rats at 500 mg/kg (after discharge); type: functional
[28] = tested on: Rattus norvegicus; assay: Anticonvulsant activity reported as latency in amygdala kindled rats at 500 mg/kg (Behavioral seizure); type: functional
[29] = tested on: Rattus norvegicus; assay: Anticonvulsant activity reported as duration in amygdala kindled rats at 500 mg/kg (Behavioral seizure); type: functional
[30] = tested on: Rattus norvegicus; assay: Anticonvulsant activity reported as duration in amygdala kindled rats at 500 mg/kg (after discharge); type: functional
[31] = species: Rattus norvegicus; assay: Number of animals protected from electroshock seizure / number of animals tested (8) after 0.50 hour at 4.0 mg / kg in maximal electroshock seizures (MES); type: functional; in short: as §2
[32] = species: Rattus norvegicus; assay: Number of animals exhibiting neurotoxicity / number of animals tested (2) after 0.25-24 hr at 32 mg / kg
[33] = species: Rattus norvegicus; assay: Number of animals protected from electroshock seizure / number of animals tested (8) after 0.50 hour at 1.0 mg / kg in maximal electroshock seizures (MES); type: functional; in short: as §2
[34] = species: Rattus norvegicus; assay: Number of animals exhibiting neurotoxicity / number of animals tested (2) after 0.25-24 h at 64 mg / kg
[35] = species: Rattus norvegicus; assay: Number of animals exhibiting neurotoxicity / number of animals tested (2) after 0.25-24 hr at 8 mg / kg
[36] = species: Rattus norvegicus; assay: Number of animals exhibiting neurotoxicity / number of animals tested (2) after 0.25-24 hr at 16 mg / kg
[37] = species: Rattus norvegicus; assay: Number of animals protected from electroshock seizure / number of animals tested (8) after 0.50 hour at 3.0 mg / kg in maximal electroshock seizures (MES); type: functional; in short: as §2
[38] = species: Rattus norvegicus; assay: Number of animals protected from electroshock seizure / number of animals tested (8) after 0.50 hour at 2.0 mg / kg in maximal electroshock seizures (MES); type: functional; in short: as §2
[39] = species: Rattus norvegicus; assay: Number of animals protected from electroshock seizure / number of animals tested (8) after 0.50 hour at 3.5 mg / kg in maximal electroshock seizures (MES); type: functional; in short: as §2
[40] = as §4; type: functional
[41] = tested on: Rattus norvegicus; assay: Anticonvulsant activity reported as duration in amygdala kindled rats at 350 mg/kg (Behavioral seizure); type: functional
[42] = tested on: Rattus norvegicus; assay: Anticonvulsant activity reported as latency in amygdala kindled rats at 350 mg/kg (Behavioral seizure); type: functional
[43] = tested on: Rattus norvegicus; assay: Anticonvulsant activity tested at seizure stage in amygdala kindled rats at 350 mg/kg; type: functional
[44] = tested on: Rattus norvegicus; assay: Anticonvulsant activity reported as duration in amygdala kindled rats at 350 mg/kg (Forelimb clonus); type: functional
[45] = tested on: Rattus norvegicus; assay: Anticonvulsant activity reported as latency in amygdala kindled rats at 350 mg/kg (Forelimb clonus); type: functional
[46] = tested on: Rattus norvegicus; assay: Anticonvulsant activity reported as cortex latency in amygdala kindled rats at 350 mg/kg (after discharge); type: functional
[47] = tested on: Rattus norvegicus; assay: Intraperitoneal (ip) toxicity tested in rats is the number of animals displaying neurotoxicity / number of animals tested (8) after 24 hr at 100 mg / kg (Two testing animals died); type: organism-based; set-up: dose 100 mg / kg; conditions: in vivo; in short: as §1
[48] = tested on: Rattus norvegicus; assay: Anticonvulsant activity reported as amygdala duration in amygdala kindled rats at 350 mg/kg (after discharge); type: functional
[49] = tested on: Rattus norvegicus; assay: Anticonvulsant activity reported as duration in amygdala kindled rats at 350 mg/kg (after discharge); type: functional
[50] = tested on: Rattus norvegicus; assay: Intraperitoneal (ip) toxicity tested in rats is the number of animals displaying neurotoxicity / number of animals tested (8) after 8 hr at 100 mg / kg; type: organism-based; set-up: dose 100 mg / kg; conditions: in vivo; in short: as §1

CCc1ccc(NC2=CC(=O)C(C(=O)OC)C(C)C2)cc1 (stereo not given)
Toxicity [1]: 0 | Toxicity [2]: 0 | Toxicity [3]: No Toxicity | Toxicity [4]: 1 | Toxicity [5]: 0 | Toxicity [6]: 0 | ED50 [7]: 114 mg/kg | Toxicity [8]: 0 | Toxicity [9]: 5 | PI [10]: > 6.6

CC1(C)CC(O)=C/C(=N\c2ccccc2)C1
Toxicity [1]: 3 | Toxicity [2]: 6 | PI [11]: > 13.7 | Toxicity [4]: 5 | Toxicity [5]: 0 | Toxicity [6]: 3 | ED50 [7]: 36.4 mg/kg | Toxicity [8]: 6 | Toxicity [9]: 7 | Toxicity [12]: Toxicity observed in mice at >500 mg/kg po

COC(=O)C1C(=O)C=C(Nc2ccc(Br)cc2)CC1C (stereo not given)
No. of animals [13]: 3 | No. of animals [14]: 0 | No. of animals [15]: 6 | No. of animals [16]: 5 | No. of animals [17]: 4 | No. of animals [18]: 0 | No. of animals [19]: 7 | No. of animals [20]: 2 | PI [21]: 67.4 | TD50 [22]: 270 mg/kg

COC(=O)C1C(=O)C=C(NCc2ccccc2)CC1C (stereo not given)
Latency [23]: 2.8 s | Duration [24]: 44.2 s | Latency [25]: 9.3 s | Seizure stage [26]: 5 | Duration [27]: 73.9 s | Latency [28]: 2.1 s | Duration [29]: 79.5 s | Duration [30]: 78.9 s

COC(=O)C1C(=O)C=C(Nc2ccc(C(F)(F)F)cc2)CC1C (stereo not given)
No. of animals [31]: 7 | No. of animals [32]: 0 | No. of animals [33]: 0 | No. of animals [34]: 0 | No. of animals [35]: 0 | No. of animals [36]: 0 | No. of animals [37]: 3 | No. of animals [38]: 3 | No. of animals [39]: 4 | TD50 [22]: > 64 mg/kg | PI [40]: > 21.7

COC(=O)C1C(=O)C=C(Nc2ccc(Cl)cc2)CC1C (stereo not given)
Toxicity [1]: 2 | Duration [41]: 82.3 s | Toxicity [2]: 7 | Latency [42]: 2.1 s | Seizure stage [43]: 5 | Toxicity [4]: 0 | Duration [44]: 45.3 s | Toxicity [6]: 1 | Latency [45]: 9.2 s | Latency [46]: 2.7 s | Toxicity [8]: 6 | Toxicity [47]: 2 | Toxicity [9]: 3 | Duration [48]: 79.8 s | Duration [49]: 79.6 s | Toxicity [50]: 0
